From PubChem BioAssay
Apaf-1 inh – inhibitors of human Apaf-1 apoptosome, primary screen, biochemical, DEVD-Rh110 fluorescence, uHTS; inhibition, % at 20 µM; reconstituted apoptosome caspase-3 activity; 330,000 tested, 0.71% active; Apoptotic protease-activating factor 1 (Homo sapiens), O14727; AID 489030, 2010; active = inhibition of at least 40% at 20 µM;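 note: plate controls were DMSO wells for no effect and DEVD-CHO caspase inhibitor wells for full effect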
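System – cell-free apoptosome with Apaf-1, procaspase-3 and caspase-9 · Buffer or medium – pH 7.5 Hepes buffer with CHAPS, BSA, DTT · Also added – cytochrome c with DEVD-Rh110 · Times – 30 min compound preincubation, 50 min activation, room temperature · Technique – Rh110 fluorescence intensity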
PREPL inhibitor – PREPL enzyme inhibitors, primary screen, biochemical, fluorescence polarization; recombinant PREPL, fluorescence polarization activity-based probe; 320,000 tested, 0.68% active; inhibition, % at 5.96 µM;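 note: 0% = enzyme with DMSO and 100% = wells lacking enzyme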
UCH37 DUB inh – inhibitors of human UCH37 deubiquitinase, primary screen, biochemical, Ub-AMC cleavage, fluorescence. Ubiquitin carboxyl-terminal hydrolase isozyme L5 (Homo sapiens), Q9Y5K5. purified proteasome/UCH37. inhibition, % (concentration not given with the values). 330,000 tested, 0.33% active. AID 588478, 2011;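 active = mean inhibition over replicate wells above about 20%, limit read from the data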;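 note: 0% = compound-free wells with enzyme and 100% = wells lacking proteasome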
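Material: human UCH37 enzyme supplied as purified proteasome complex. Measure: % inhibition of Ub-AMC cleavage fluorescence. Medium: pH 7.4 Tris-HCl (50 mM) with ovalbumin, ATP-MgCl2, DTT. Times: 30 min preincubation with enzyme, 25 min cleavage at room temperature. Detection: AMC fluorescence intensity at 355/460 nm.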
UBC13 inh – UBC13 polyubiquitin chain formation inhibitors, primary screen, biochemical, TR-FRET, uHTS; 330,000 tested, 0.47% active; inhibition, % at 20 µM; AID 485273, 2010; in the data active = inhibition above about 45%, passing the limit was not always enough
PREPL inh cf – human PREPL enzyme inhibitors, confirmation, biochemical, fluorescence polarization. shares compounds with PREPL inhibitor. recombinant PREPL, fluorescence polarization activity probe. inhibition, % at 5.96 µM. 2,000 tested, 67% active;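 note: 0% = protein with DMSO and 100% = wells lacking protein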
The depositor's hits bear a star; i = inactive; ? = inconclusive; · = no result shown. Sampled rows, rich in hits. Any-hit rate of the full collection: about 1.5%. Cut-off read from the data, not from the text of the source, unless noted: active = inhibition above about 43%; inactive = the rest.

SMILES	Apaf-1 inh	PREPL inhibitor	UCH37 DUB inh	UBC13 inh	PREPL inh cf
COc1cc([N+](=O)[O-])cc(C=NNC(=O)C(C)Nc2cccc(C)c2)c1O (stereo not drawn)	·	·	8	·	·
CC(CC(=O)Nc1ccc(Cl)cc1Cl)=NNC(=O)c1cnccn1	·	·	-2	·	·
N#CCSc1nc2ccccc2c(=O)n1CCCC(=O)NCc1ccco1	-2	12	2	2	·
Cc1ccc2c(c1)c1c(n2CC(O)CN2CCCCCC2)CCCC1 (stereo not drawn)	4	45*	3	11	42
CCS(=O)(=O)C1=NN2C(=N)/C(=C\c3ccc(OC(=O)c4ccco4)cc3)C(=O)N=C2S1	-4	33	13	-15	·
O=C(O)c1cc(-c2ccc(Cl)s2)nc2ccccc12	4	1	i	17	·
CC(C)Cn1c(N)c(C(=O)NCCN2CCOCC2)c2nc3ccccc3nc21	-4	13	i	7	·
c1ccc(CN2CCN(c3nc(N4CCOCC4)c4ccccc4n3)CC2)cc1	6	46*	-31	4	39
CC(C)NC(=O)c1ccc(NC(=O)CC2SC(N3CCCCC3)=NC2=O)cc1 (stereo not drawn)	-6	80*	1	2	18
Oc1ccc(/C=N/Nc2nc(-c3cccnc3)nc3ccccc23)c(O)c1	-15	58*	·	-25	42
COc1ccc(OC)c(Nc2nc(NCCCN(C)C)nc(N)c2[N+](=O)[O-])c1	4	47*	13	?	38
Cc1ccccc1OCC(=O)NN=Cc1sc(=O)n(Cc2cccc(C(=O)O)c2)c1Cl	·	·	7	·	·
Cc1ccsc1C=NNC(=O)c1ccc2ccccc2c1	·	·	2	·	·
Cn1c(N2CCOCC2)nc2c1c(=O)n(Cc1ccc(Cl)c(Cl)c1)c(=O)n2C	1	44*	3	9	26
C#CCOCCOCCOCCNc1nc(N2CCOCC2)nc(N2CCN(C(=O)CCCCCCCCCCNC(=O)[C@@H](CCC(=O)O)n3cc(CCCCCN)nn3)CC2)n1	-11	-3	0	7	·
COC(=O)c1ccc2nc(C)cc(Nc3ccc(N(C)C)cc3)c2c1	13	50*	11	-19	42
Cc1ccc(C=Nn2c(C3CCCCC3)n[nH]c2=S)s1	·	·	3	·	·
COc1cc(OC)c2ccc(=O)oc2c1C(CCN1CCCC1)c1ccc2c(c1)OCO2 (stereo not drawn)	12	-24	-4	12	·
COc1ccccc1-c1nc(C#N)c(N2CCN(c3ccccc3)CC2)o1	9	48*	-6	4	39
C=CCn1c(N)c(-c2nc3ccccc3n2C)sc1=S	-6	44*	-9	19	36
COCCN=c1scc(-c2ccco2)n1N=Cc1ccc(O)c(O)c1O	·	·	6	·	·
CC(=NNC(=O)c1nn(C)c(C)c1Br)c1cccc(NC(=O)c2ccoc2C)c1	·	·	-5	·	·
CC(=NNC(=O)CSCc1ccc([N+](=O)[O-])cc1)c1cccc(Br)c1	·	·	2	·	·
O=C1OC[C@@H]2CCCN2C(=O)[C@@H](CC(=O)N(CCO)Cc2ccccc2)C/C=C\C[C@H]1Cc1ccc(F)cc1	23	53*	0	10	40
NC1(C#Cc2ccc3oc(=O)c(-n4cc(C5(O)CCCCC5)nn4)cc3c2)CCCCC1	12	-7	-3	18	·
SMILES	Apaf-1 inh	PREPL inhibitor	UCH37 DUB inh	UBC13 inh	PREPL inh cf
COc1ccc(OCC(=O)NNc2c3ccccc3nc3ccccc23)cc1	8	44*	2	-88	50*
COc1ccc(NC(=O)NCCCN2CCN(c3ccccc3F)CC2)cc1	-13	49*	3	16	35
COc1cc(OC)cc(-c2c(-c3cccs3)c3cc(-c4ccc(OCc5ccccc5)cc4)ccc3n2C)c1	19	72*	-25	40	4
COc1ccc2cc(-c3cc(C(=O)OCC(=O)NC4CCS(=O)(=O)C4)c4ccccc4n3)ccc2c1 (stereo not drawn)	·	46*	i	·	37
CCCC(=O)NCc1ccc2c(c1)cc(C)n2C	-1	20	2	36	·
COC(=O)c1sc(SC)c(S(=O)(=O)C(C)C)c1NN=C(C#N)C(=O)c1ccccc1	·	·	16	·	·
COc1ccc(NS(=O)(=O)c2cc(NC(=O)c3cc(F)c(F)c(F)c3F)ccc2N2CCCC2)cc1	-8	46*	1	-8	39
O=C(NNc1c2ccccc2nc2ccccc12)c1ccccc1O	5	46*	-4	-178	30
O=C(Nc1ccc(Cl)c(C(F)(F)F)c1)c1ccncc1	-9	18	2	2	·
CCN1/C(=C/c2ccc3cc(C)cc(C)c3[n+]2CC)Sc2cc(C)ccc21	·	·	9	·	·
O=C(Oc1ccc(OC(=O)c2ccco2)c(S(=O)(=O)c2ccc(Br)cc2)c1)c1ccco1	7	94*	·	-11	93*
CN1CCN(c2ccc(NC(=O)COc3cccc4ccccc34)cc2)CC1	10	55*	3	13	57*
CC(C)(C)[C@@H]1COC(=O)[C@@H](Cc2ccc(F)cc2)CC/C=C\C[C@@H](CC(=O)N(CCO)Cc2ccccc2)C(=O)N1	21	55*	4	6	50*
CCN1CCN(Cc2ccc(NC(=O)c3ccc(C)c(NC(=O)c4ccno4)c3)cc2C(F)(F)F)CC1	24	-8	3	8	·
O=C1OC[C@@H]2CCCN2C(=O)[C@H](CC(=O)N(CCO)Cc2ccccc2)C/C=C\CC[C@H]1Cc1ccc(F)cc1	15	35	-1	12	·
COc1ccc(CC(=O)NN=C(C)c2ccc(Br)s2)cc1	·	·	3	·	·
Cc1ccn2c(NC3CCCC3)c(-c3ccccn3)nc2c1	0	72*	6	34	69*
CCOc1ccc2[nH]c3c(N4CCc5ccccc5C4)ncnc3c2c1	6	54*	·	10	65*
COc1ccc(CNC(=S)NN=C(C)c2ccccc2)cc1	·	·	3	·	·
O=C(COc1ccc(Cl)cc1)Nc1ccc(N2CCN(C(=O)c3ccco3)CC2)cc1	1	49*	4	2	48*
Cc1ccc2c(c1)c(C)cc[n+]2Cc1ccccc1	8	50*	-11	14	29
CN(C)CCN1C(=O)C(O)=C(C(=O)c2cc3ccccc3o2)C1c1ccc(N(C)C)cc1 (stereo not drawn)	17	51*	12	-12	54*
CN(C)c1ccnc(-n2cccc2C=NOCc2ccc(F)cc2Cl)c1C#N	·	·	2	·	·
